# Test results taken from PMC3947313 (Journal of neurochemistry, 2013).
# Residue numbers refer to the chain shown, from its start. Names may count otherwise.
# B1: STEP: purified striatal-enriched protein tyrosine phosphatase (human PTPN5), wild type (protein, UniProt P54829 1-565, looked up)
# Tyrosine-protein phosphatase …: MNYEGARSERENHAADDSEGGALDMCCSERLPGLPQPIVMEALDEAEGLQDSQREMPPPPPPSPPSDPAQKPPPRGAGSHSLTVRSSLCLFAASQFLLACGVLWFSGYGHIWSQNATNLVSSLLTLLKQLEPTAWLDSGTWGVPSLLLVFLSVGLVLVTTLVWHLLRTPPEPPTPLPPEDRRQSVSRQPSFTYSEWMEEKIEDDFLDLDPVPETPVFDCVMDIKPEADPTSLTVKSMGLQERRGSNVSLTLDMCTPGCNEEGFGYLMSPREESAREYLLSASRVLQAEELHEKALDPFLLQAEFFEIPMNFVDPKEYDIPGLVRKNRYKTILPNPHSRVCLTSPDPDDPLSSYINANYIRGYGGEEKVYIATQGPIVSTVADFWRMVWQEHTPIIVMITNIEEMNEKCTEYWPEEQVAYDGVEITVQKVIHTEDYRLRLISLKSGTEERGLKHYWFTSWPDQKTPDRAPPLLHLVREVEEAAQQEGPHCAPIIVHCSAGIGRTGCFIATSICCQQLRQEGVVDILKTTCQLRQDRGGMIQTCEQYQFVHHVMSLYEKQLSHQSPE
# B2: Q462H: STEP WPD-loop mutant Q462H (protein, UniProt P54829 1-565, looked up, variant Q462H)
# Tyrosine-protein phosphatase …: B1 Tyrosine-protein phosphatase … with Q462H
# B3: STEP (R242 and R243): STEP with combined mutation of R242 and R243 to alanine (protein, UniProt P54829 1-565, looked up, variant R242A R243A)
# Tyrosine-protein phosphatase …: B1 Tyrosine-protein phosphatase … with R242A, R243A
# B4: T330D: STEP pY-binding loop mutant T330D (protein, UniProt P54829 1-565, looked up, variant T330D)
# Tyrosine-protein phosphatase …: B1 Tyrosine-protein phosphatase … with T330D
# B5: T330A: STEP pY-binding loop mutant T330A (protein, UniProt P54829 1-565, looked up, variant T330A)
# Tyrosine-protein phosphatase …: B1 Tyrosine-protein phosphatase … with T330A
# B6: F311A: STEP second-site loop mutant F311A (protein, UniProt P54829 1-565, looked up, variant F311A)
# Tyrosine-protein phosphatase …: B1 Tyrosine-protein phosphatase … with F311A
# B7: L251A: STEP KIM mutant L251A (protein, UniProt P54829 1-565, looked up, variant L251A)
# Tyrosine-protein phosphatase …: B1 Tyrosine-protein phosphatase … with L251A
# B8: E543: STEP Q-loop mutant, conserved E543 mutated to arginine (protein, UniProt P54829 1-565, looked up, variant E543R)
# Tyrosine-protein phosphatase …: B1 Tyrosine-protein phosphatase … with E543R
# B9: K463Q: STEP WPD-loop mutant K463Q (protein, UniProt P54829 1-565, looked up, variant K463Q)
# Tyrosine-protein phosphatase …: B1 Tyrosine-protein phosphatase … with K463Q
# B10: L249A: STEP KIM mutant L249A (protein, UniProt P54829 1-565, looked up, variant L249A)
# Tyrosine-protein phosphatase …: B1 Tyrosine-protein phosphatase … with L249A
# B11: K329A: STEP pY-binding loop mutant K329A (protein, UniProt P54829 1-565, looked up, variant K329A)
# Tyrosine-protein phosphatase …: B1 Tyrosine-protein phosphatase … with K329A
# B12: R242A: STEP KIM mutant R242A (protein, UniProt P54829 1-565, looked up, variant R242A)
# Tyrosine-protein phosphatase …: B1 Tyrosine-protein phosphatase … with R242A
# B13: R243A: STEP KIM mutant R243A (protein, UniProt P54829 1-565, looked up, variant R243A)
# Tyrosine-protein phosphatase …: B1 Tyrosine-protein phosphatase … with R243A
# B14: T541A: STEP Q-loop mutant T541A (protein, UniProt P54829 1-565, looked up, variant T541A)
# Tyrosine-protein phosphatase …: B1 Tyrosine-protein phosphatase … with T541A
# B15: S245E: S245E STEP phosphorylation mimic mutation (protein, UniProt P54829 1-565, looked up, variant S245E)
# Tyrosine-protein phosphatase …: B1 Tyrosine-protein phosphatase … with S245E
# B16: Q462F: STEP WPD-loop mutant Q462F (protein, UniProt P54829 1-565, looked up, variant Q462F)
# Tyrosine-protein phosphatase …: B1 Tyrosine-protein phosphatase … with Q462F
# Tests used:
# [1] = target: double phospho-peptide containing pT202pY204 derived from the ERK activation loop
# [2] = target: double-phosphorylated ERK2-pT202pY204 protein (UniProt P28482)
# [3] = target: double-phosphorylated ERK2-pT202pY204 protein (UniProt P28482); remark: listed apart in the source
# [4] = target: double phospho-peptide containing pT202pY204 derived from the ERK activation loop; remark: listed apart in the source
# ERK2-pT202pY204 = test: Enzyme-coupled; format: biochemical; conditions: for effect of mutation on activity toward phospho-ERK protein (in words): compared to the respective wild-type phosphatase; for decrease of kcat/Km (activity) toward phospho-ERK protein: STEP variant compared to wild-type STEP
# Procedure, shortened: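 Phospho-ERK2 protein was prepared using ERK2 and MEK1 expression plasmids. Initial rates were fitted to Michaelis-Menten for Km and kcat. At substrate << Km, kcat/Km came from first-order progress-curve fitting. Values are mean ± standard error.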
# [5] = tested on: ERK pT202pY204 phospho-peptide; format: biochemical; conditions: for effect of mutation on Km for the phospho-ERK-peptide (in words) / effect of mutation on activity toward phospho-ERK peptide (in words): compared to wild-type STEP; for decrease of activity toward phospho-ERK peptide: STEP mutant compared to wild-type STEP, 37°C, pH 6.0
# Procedure, shortened: (§1)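 Synthetic, HPLC-purified Tyr(P)-containing peptides were dephosphorylated at 37°C in 50 mM succinic buffer (pH 6.0), 1 mM EDTA and 2 mM DTT, ionic strength 0.15 M (NaCl). Released phosphate was measured with BIOMOL Green at 620 nm. Hydrolysis was also followed continuously by tyrosine fluorescence (excitation 280 nm, emission 305 nm). Michaelis-Menten fits gave kinetic parameters (mean ± standard error).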
# [6] = Activity of STEP variants toward pNPP; format: biochemical; conditions: for effect of mutation on activity toward pNPP (in words): compared to wild-type STEP, 37°C, pH 6.0
# Procedure, shortened: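 Phosphatase variants hydrolysed pNPP at 37°C in 50 mM succinic buffer (pH 6.0) with 1 mM EDTA, 2 mM DTT and ionic strength adjusted to 0.15 M with NaCl. Reactions were stopped with 1 M NaOH and read at 405 nm. Kinetic parameters came from Michaelis-Menten fits, reported as mean ± standard error.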
# [7] = tested on: p38-derived phospho-peptide; test: Activity of STEP variants toward the p38-derived phospho-peptide; format: biochemical; conditions: STEP mutant compared to wild-type STEP
# Procedure, shortened: as §1
molecule,measurement,setting,value
STEP K463Q (from UniProt P54829 1-565) (enzyme),"activity toward the phospho-ERK peptide, decrease against wild-type STEP",[1],> 4 fold
same,"activity toward the phospho-ERK protein, decrease against wild-type STEP",[2],> 4 fold
HePTP S23E (from UniProt P35236 1-360) (enzyme),"activity toward phospho-ERK, decrease against wild-type HePTP",[3],3 fold
STEP F311A (from UniProt P54829 1-565) (enzyme),"activity toward the ERK phospho-peptide, decrease against wild-type STEP",[4],2 fold
B1,kcat of ERK-pT202pY204 dephosphorylation,"ERK2-pT202pY204; pH 7.0, 25°C, initial rates fitted to Michaelis-Menten, OD360",0.78 s^−1
B2,effect of mutation on activity toward phospho-ERK protein (in words),ERK2-pT202pY204,increase
same,effect of mutation on Km for the phospho-ERK-peptide (in words),[5],significantly lower
B3,effect of combined R-to-A mutation on ERK dephosphorylation (in words),ERK2-pT202pY204; compared to single R-to-A mutations of STEP,did not promote a further decrease
B4,increase of kcat/Km toward phospho-ERK protein,ERK2-pT202pY204; STEP mutant compared to wild-type STEP,1.3 fold
same,effect of mutation on activity toward pNPP (in words),[6],did not affect
same,increase of activity toward p38-derived phospho-peptide,[7],2–3 fold
B5,effect of mutation on activity toward pNPP (in words),[6],did not affect
same,effect of mutation on activity toward phospho-ERK peptide (in words),[5],did not affect
B6,decrease of kcat/Km (activity) toward phospho-ERK protein,"ERK2-pT202pY204; pH 7.0, 25°C",2 fold
same,effect of mutation on activity toward pNPP (in words),[6],did not affect
same,decrease of activity toward phospho-ERK peptide,[5],2 fold
B7,decrease of kcat/Km (activity) toward phospho-ERK protein,"ERK2-pT202pY204; pH 7.0, 25°C",7 fold
B8,effect of mutation on activity toward phospho-ERK protein (in words),ERK2-pT202pY204,no effect
B9,decrease of kcat/Km (activity) toward phospho-ERK protein,"ERK2-pT202pY204; pH 7.0, 25°C",more than 4 fold
same,decrease of activity toward phospho-ERK peptide,[5],more than 4 fold
B10,decrease of kcat/Km (activity) toward phospho-ERK protein,"ERK2-pT202pY204; pH 7.0, 25°C",2.5 fold
B11,effect of mutation on activity toward phospho-ERK protein (in words),ERK2-pT202pY204,did not affect
same,effect of mutation on activity toward pNPP (in words),[6],weakly
same,effect of mutation on activity toward phospho-ERK peptide (in words),[5],weakly
B12,decrease of kcat/Km (activity) toward phospho-ERK protein,"ERK2-pT202pY204; pH 7.0, 25°C",4 fold
B13,decrease of kcat/Km (activity) toward phospho-ERK protein,"ERK2-pT202pY204; pH 7.0, 25°C",6 fold
B14,decrease of kcat/Km (activity) toward phospho-ERK protein,"ERK2-pT202pY204; pH 7.0, 25°C",2 fold
same,decrease of activity toward pNPP,"[6]; STEP mutant compared to wild-type STEP, stated as 'all substrates'",2 fold
same,decrease of activity toward phospho-p38 peptide,[7]; stated as 'all substrates',2 fold
same,decrease of activity toward phospho-ERK peptide,[5],2 fold
B15,decrease of kcat/Km (activity) toward phospho-ERK protein,"ERK2-pT202pY204; pH 7.0, 25°C",50 fold
same,effect of mutation on activity toward pNPP (in words),[6],did not affect
same,effect of mutation on activity toward phospho-ERK peptide (in words),[5],did not affect
B16,effect of mutation on activity toward phospho-ERK protein (in words),ERK2-pT202pY204,increase
same,effect of mutation on Km for the phospho-ERK-peptide (in words),[5],significantly lower
